Measured values: PMC4310013 (Chemical Science, 2014)
Entries after “also recorded” stand apart in the source; their conditions may differ.

Legend:
[1] = Pharmacokinetic studies in C57BL/6 mice; type: in vivo; details: male, C57BL/6, mouse, brain, intraperitoneal
[2] = tested on: hippocampal CA1 neurons of CK-p25 mice; experiment: Immunohistochemistry of H4K12 acetylation in hippocampal CA1 neurons; type: in vivo, mouse; details: after 10 day treatment, compared to vehicle treated group
In short: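 Hippocampal tissue from CK-p25 mice given test compound or vehicle i.p. daily for 10 days. Coronal 40 μm slices were permeabilised in 0.1% Triton X-100, blocked, and incubated overnight with acetyl-histone antibody in 0.3% Triton X-100/10% FBS in PBS. Fluorescent secondary and Hoechst nuclear stain followed. Confocal images at identical settings. Mean signal in 20–40 non-apoptotic cells per condition was scored blind. Mean ± SEM.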

[3] = Brain tissue binding assay; type: in vitro ADME
CK-p25 mice [4] = experiment: Context-dependent fear conditioning in CK-p25 mice; type: in vivo, mouse; details: 1 mg/kg i.p. daily for 10 days
In short: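 CK-p25 male mice induced at 3 months of age for 6 weeks for forebrain p25 expression; p25-lacking heterozygous littermates as controls. Test compound in 5% DMSO, then 30% Cremophor/65% saline, given i.p. daily for 10 days before behaviour; vehicle without compound. Training: 3 min habituation, two 2 s 0.8 mA shocks 30 s apart, 15 s more. Freezing scored on 3 min context re-exposure 24 h later. Mean ± SEM; ANOVA/Tukey or one-tailed t test.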

[5] = tested on: wild-type male C57BL/6 mice; experiment: Tolerability on daily dosing in wild-type mice; type: in vivo, mouse; details: 30 mg/kg daily for 10 consecutive days
CK-p25 mice [6] = experiment: Tolerability on daily dosing in CK-p25 mice; type: in vivo, mouse
In short: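 Induced CK-p25 mice were given test compound i.p. daily for 10 days, dissolved in 5% DMSO then diluted in 30% Cremophor/65% physiological saline and prepared immediately before injection. Mortality and toxicity were noted over the treatment period.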

[7] = tested on: mouse forebrain primary neuronal cultures; experiment: Neuronal histone acetylation assay; type: cell-based; details: 10 μM, 24 h, relative to vehicle
In short: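 Primary mouse forebrain neurons were treated on culture day 13 for 24 h at 10 μM, then formaldehyde-fixed. They were stained with anti-AcH3K9 or anti-AcH4K12 and a green fluorescent secondary, and fluorescence was read by microcytometer. Read-out was the percentage of cells above a baseline threshold set in DMSO-treated cells. Two experiments in triplicate from separate dissections and cultures.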

Row | Structure (SMILES) | Kp [1] | H4K12 acetylation in hippocampal CA1 neurons [2] | fraction unbound [3] | contextual fear conditioning, freezing (CK-p25 mice [4]) | toxicity [5] | toxicity (CK-p25 mice [6]; 1 mg/kg, CK-p25 mice) | mortality (CK-p25 mice [6]; 10 mg/kg, over 10 day treatment, single study, unknown cause) | AcH3K9 acetylation change [7] | AcH4K12 acetylation change [7]
1 | CC(=O)NC1CCN(C(=O)Nc2cc(-c3cccs3)ccc2N)CC1 [BRD3227] | 0.01 | – | – | – | – | – | – | – | –
2 | Nc1ccc(-c2ccncc2)cc1NC(=O)N1CCCC1 [BRD6688] | 0.26 | increased H4K12 acetylation | 0.54 | rescued the memory defects; also recorded: restored the freezing response to normal levels | No toxicity was observed | No toxicity was observed | 5 out of 10 | significant increases | significant increases
